A selection: hits, their analogues and other compounds. The true share with any hit is near 11%.
Diaph inh CS – counter-screen for diaphorase-based assays: diaphorase inhibitors and chemical oxidizers; diaphorase resazurin-to-resorufin fluorescence, NADH, 16 min; bacterial (C. kluyveri) enzyme, not human; inhibition, % at 20 µM; actives 0.69% (n = 190,000); AID 1217;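 active = primary screen inhibition at 20 µM above a set limit, cut at about 50% in these data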
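System: Diaphorase enzyme from Clostridium kluyveri | Amount: Enzyme working solution with 0.14 U/mL diaphorase | Benchmarks: No-NADH positive control and DMSO neutral control | Signal: Fluorescence of resorufin formed from resazurin, Ex 544/Em 590 nm | Schedule: 16-min room-temperature incubation before reading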
Diaphorase act – diaphorase activation or chemical reduction counter-screen | AID 1229 | actives 0.005% (n = 190,000) | Diaphorase/resazurin coupled assay, resorufin fluorescence, 16 min; active compounds read high; 1 = vehicle wells, 0 = NADH-free wells | activation factor at 20 µM;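 active = diaphorase activity raised at least twofold by the compound at 20 µM; inactive = activation factor below 2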
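Material: Clostridium kluyveri diaphorase, purified enzyme; Quantity: enzyme 0.07 U/mL final; Medium: HEPES pH 7.4 buffer with MgCl2 and Tween 20; Dosing: single compound dose of 20 µM, 1% DMSO final; Schedule: 16 min reaction at room temperature; Measured by: red resorufin fluorescence at 544/590 nm excitation/emission.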
G6PDH CS – L. mesenteroides G6PDH inhibition counter-screen. Purified L. mesenteroides G6PDH, diaphorase/resazurin coupled fluorescence, 45 min. inhibition, % at 5 µM. actives 0.12% (n = 200,000). AID 1020
WT yeast gro inh – growth inhibition of WT yeast, mitochondrial fusion screen. mitochondrial fusion phenotypic screen, WT strain. inhibition, % at 10 µM. actives 2.1% (n = 190,000). AID 1362; in the data active = inhibition above about 58%; tested in S. cerevisiae
Lmaj promast – inhibitors of Leishmania major promastigote growth | AID 1063 | inhibition, % at 10 µM | actives 9% (n = 200,000) | Leishmania major promastigotes, resazurin fluorescence viability;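 note: promastigotes grown with compound for 44 hours at 28 °C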
L major 1uM – L. major promastigote growth inhibition, 1 uM repeat | actives 13% (n = 1,100) | inhibition, % at 1 µM | shares compounds with Lmaj promast | resazurin fluorescence, 48 h;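 active = inhibition above about 50% in both repeat tests, limit read from the data; inconclusive = one repeat under the set limit, the other over it; inactive = both repeats under the set limit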
Numbers stand for hits; 0 = inactive; ? = inconclusive; - = no result shown. Cut-off read from the data, not from the text of the source, unless noted: active = inhibition above about 50%; inactive = the rest.

SMILES	Diaph inh CS	Diaphorase act	G6PDH CS	WT yeast gro inh	Lmaj promast	L major 1uM
CCOC(=O)c1c(-c2ccc(OC)cc2)oc2ccc(OC(=O)N(C)C)cc12	0	0	0	0	0	-
CCCCC/C=C\C/C=C\C/C=C\C/C=C\CCCC(=O)Nc1ccc(O)cc1	0	0	0	75.7	-	-
O=c1[nH]c2ccccc2n1C1CCN(CCCC(c2ccc(F)cc2)c2ccc(F)cc2)CC1	0	0	0	70	83	0
O=C1C2CCN(CC2)C1Cc1ccc(OCCOc2ccccc2)cc1 (stereo unspecified)	0	0	0	0	100	97
CNC(=O)OCc1n(C)cc[n+]1C	0	0	0	0	0	-
CCCCOc1ccc(CC2C(=O)N(C)C(=O)N(C)C2=O)cc1	0	0	0	0	0	-
Nc1nc(SCCC(F)=C(F)F)n[nH]1	0	0	0	0	0	-
Cc1ccc(C2=NC(C)(C)N3C2C3c2ccc([N+](=O)[O-])cc2)cc1 (stereo unspecified)	0	0	0	0	57	0
Cc1nc2c(=O)n(C)c(=O)nc-2n(C)n1	0	0	68	0	101	101
CC1(C)CC(=O)C(C=NCCN2CCN(C(=O)Cc3ccc(F)cc3)CC2)=C(O)C1	0	0	0	0	0	-
Cc1cccc(C)c1OP(N)(=O)OCC(F)(F)F (stereo unspecified)	0	0	0	0	68	0
CCCCCCOc1ccc(CN2CCN(CCO)CC2)cc1	0	0	0	0	99.1	-
COc1ccc(C(=O)C2CCCN(Cc3ccc(C)s3)C2)c(OC)c1 (stereo unspecified)	0	0	0	0	80	0
Nc1nonc1OCCCCOc1nonc1N	0	0	0	0	0	-
CCN1CC=C(c2c[nH]c3ccccc23)CC1	0	0	0	0	99	0
CSc1ccc(CNC2CN3CCC2CC3)cc1 (stereo unspecified)	0	0	0	0	100	66
COc1cccc(C2C([N+](=O)[O-])=C(N)Oc3c2c(=O)oc2ccccc32)c1 (stereo unspecified)	0	0	0	0	0	-
COCCN1C(=O)NC(=O)/C(=C\c2ccc(Br)cc2)C1=O	0	0	0	0	0	-
Cc1ccc2c(c1)N(N=O)CCC2	0	0	0	0	0	-
Cc1c(P(=S)(c2ccccc2)c2ccccc2)[n+]2ccccc2n1C	0	0	0	0	73	0
COc1cc(CN2CCN(c3cc(C)ccc3C)CC2)ccc1O	0	0	0	0	0	-
COc1ccc(NP(=O)(Oc2ccccc2OC)Oc2ccccc2OC)cc1	0	0	0	0	0	-
Cc1cccc(-n2c(=S)[nH]c3ccccc3c2=O)n1	0	0	0	0	0	-
CCn1ccnc1CN1CCCC(C(=O)c2ccc(OC)cc2OC)C1 (stereo unspecified)	0	0	0	0	0	-
COc1ccc(N/N=C/c2c(O)n(-c3ccc(C)c(C)c3)c(=O)[nH]c2=O)cc1	0	0	0	0	88	-
SMILES	Diaph inh CS	Diaphorase act	G6PDH CS	WT yeast gro inh	Lmaj promast	L major 1uM
Cc1ccc(-n2cc(CNC(C)Cc3cnccn3)c(-c3cccc(C)c3)n2)cc1 (stereo unspecified)	0	0	0	65.7	65.1	-
COC(=O)[C@@H]1C[C@@]1(C)[C@@H](NP(=O)(c1ccccc1)c1ccccc1)c1ccccc1	0	0	0	0	0	-
O=C1C(=O)c2ccccc2-c2ccccc21	0	0	53.4	96.8	100.2	-
Cc1cccc(OP(=O)(Nc2ccc(F)cc2)Oc2cccc(C)c2)c1	0	0	0	61.0	0	-
Clc1ccc(OCC#CCN2CCCCCC2)cc1	0	0	0	0	85.1	-
O=C1NC(=O)C2(Cc3ccccc3N3CCCC32)C(=O)N1c1ccccc1 (stereo unspecified)	0	0	0	0	0	-
Cc1cc(C)nc(N2Cc3ccccc3C2=N)n1	0	0	0	0	50	0
CCc1ccc(N2C(=O)NC(=O)C(Cc3ccc(OC)cc3OC)C2=O)cc1 (stereo unspecified)	0	0	0	0	0	-
CC(=O)c1ccc2c(c1)C1C(Cl)C(Sc3ccccc3[N+](=O)[O-])CC1C(c1ccccc1[N+](=O)[O-])N2 (stereo unspecified)	63	0	0	0	54	0
O=C1NC(=O)C2(Cc3ccccc3N3CCOCC32)C(=O)N1c1ccccc1 (stereo unspecified)	0	0	0	0	91.5	-
CCOP(=S)(NN(Cc1ccccc1)C(=O)c1ccccc1)OCC	0	0	0	0	89	0
COCCCn1c(N)c(C(=O)OCCOC)c2nc3ccccc3nc21	0	0	0	0	0	-
CCCCOc1ccc(CN2CCN(CC)CC2)cc1	0	0	0	0	86.1	-
COc1cc(OC)cc(-n2nc(C(=O)N3CCC4(CC3)OCCO4)c3ccccc3c2=O)c1	0	0	0	0	0	-
CCCc1[nH]nc2c1C1(C(=O)N(Cc3ccccc3)c3ccccc31)C(C(=O)OC)=C(N)O2 (stereo unspecified)	0	0	0	0	81.7	-
COc1ccc(OCC#CCN2CCC(C)CC2)cc1	0	0	0	0	0	-
COC(=O)c1c(N)n(Cc2ccc(OC)cc2)c2nc3ccccc3nc12	0	0	0	71	52	-
CC(=NCCN1CCCCC1)c1c(O)[nH]c(=O)[nH]c1=O	0	0	0	0	0	-
O=C(CN1CC(c2ccccc2)CC1=O)Nc1ccc(F)cc1 (stereo unspecified)	0	0	0	0	0	-
CCCC(=O)Nc1ccc(N2CCN(CC)CC2)c(Cl)c1	0	0	0	0	0	-
CCSP1(=S)N=C(N2CCOCC2)C(C#N)=C2CCCN21 (stereo unspecified)	0	0	0	0	0	-
Cc1cccc(OP(=O)(Nc2cccnc2)Oc2cccc(C)c2)c1	0	0	0	0	92	?
CC(C)N1C(=O)CC2(CC[N+](C)(CCOC(=O)C(O)(c3ccccc3)c3ccccc3)CC2)C1=O (stereo unspecified)	0	0	0	0	93	0
CC1(C)C[C@H]2C=C(C=O)[C@]3(C=O)C[C@]3(C)[C@H]2C1	0	0	0	0	84	0
CN1C[C@H](CNC(=O)OCc2ccccc2)C[C@@H]2c3cccc4c3c(cn4C)C[C@H]21	0	0	0	0	69	0
CCn1ncc(/C=C2/CC3C4CC=C5CC(O)CCC5(C)C4CCC3(C)C2=O)c1C (stereo unspecified)	-	-	-	-	0	-
CC(=O)N1N=C2C3CCN(CC3)C2C1c1cccc2ccccc12 (stereo unspecified)	0	0	0	0	0	-
CCN(CC)CCOC(=O)C(O)(c1ccccc1)c1ccccc1	0	0	0	0	0	-

High-throughput results: PubChem, several laboratories
